The values below come from ChEMBL document CHEMBL4004830 (J Med Chem, 2017).

The species named for the assay is Homo sapiens. Nature of the assay: Selectivity ratio of Ki for CDK2/cyclin A (unknown origin) to Ki for CDK4/cyclin D1 (unknown origin). The gist of the method:
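Apparent Ki for each CDK–cyclin complex (CDK4–cyclin D1, CDK6–cyclin D3, CDK2–cyclin A) calculated from the half-maximal inhibition (IC50) and that kinase's Km(ATP). The selectivity ratio is the CDK2 Ki divided by the CDK4 or CDK6 Ki.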

With `Cc1nc(NC2CCCC2)sc1-c1ccnc(Nc2ccc(N3CCOCC3)cn2)n1`, the Ratio Ki is more than 1200.
